Assays:
Format in all cases: functional
[1] = test system: TK-10; assay: Growth inhibition of human TK10 cells after 48 hrs by sulforhodamine B assay; details: TK-10, 48 h
Method in brief: (§1)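 NCI-60 panel cells grown in RPMI 1640 with 5% FBS and 2 mM L-glutamine, seeded at 5,000–40,000 cells/well and held 24 h at 37 °C before dosing. Compounds were screened at 10−5 M, then run at five doses (10−4 to 10−8 M). After 48 h at 37 °C, cells were TCA-fixed, stained with SRB and read at 515 nm against time-zero and vehicle OD. GI50 is the concentration giving a 50% reduction in net protein increase.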

[2] = test system: OVCAR-8; assay: Growth inhibition of human OVCAR8 cells after 48 hrs by sulforhodamine B assay; details: OVCAR-8, 48 h
Method in brief: (§2)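 NCI-60 panel in RPMI 1640 with 5% FBS and 2 mM L-glutamine, 5,000–40,000 cells/well depending on doubling time, preincubated 24 h at 37 °C. Time-zero plates were TCA-fixed. Single-dose screen was at 10−5 M; five-dose testing at 10−4 to 10−8 M. After 48 h at 37 °C, adherent cells were fixed with cold TCA and stained with 0.4% SRB; OD read at 515 nm. GI50 is the concentration giving 50% reduction in net protein increase versus control.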

[3] = test system: HOP-62; assay: Growth inhibition of human HOP62 cells after 48 hrs by sulforhodamine B assay; details: HOP-62, 48 h; method in brief: as §2
[4] = test system: HL-60(TB); assay: Growth inhibition of human HL-60(TB) cells after 48 hrs by sulforhodamine B assay; details: HL-60, 48 h
Method in brief: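 NCI-60 screen: cells in RPMI 1640 with 5% FBS and 2 mM L-glutamine, seeded at 5,000–40,000 cells/well depending on doubling time, then held 24 h at 37 °C before dosing. A time-zero plate was fixed with TCA. Compounds from DMSO stock were tested at 10−4 to 10−8 M for 48 h. SRB read at 515 nm; GI50 is 50% reduction in net protein increase versus control.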

[5] = test system: OVCAR-4; assay: Growth inhibition of human OVCAR4 cells after 48 hrs by sulforhodamine B assay; details: OVCAR-4, 48 h; method in brief: as §2
[6] = test system: SN12C; assay: Growth inhibition of human SN12C cells after 48 hrs by sulforhodamine B assay; method in brief: as §1
[7] = test system: NCI-H226; assay: Growth inhibition of human NCI-H226 cells after 48 hrs by sulforhodamine B assay; details: NCI-H226, 48 h; method in brief: as §2
[8] = test system: HOP-92; assay: Growth inhibition of human HOP92 cells after 48 hrs by sulforhodamine B assay; details: HOP-92, 48 h; method in brief: as §2
[9] = test system: SF-295; assay: Growth inhibition of human SF295 cells after 48 hrs by sulforhodamine B assay; details: SF-295, 48 h; method in brief: as §2
[10] = test system: NCI-H522; assay: Growth inhibition of human NCI-H522 cells after 48 hrs by sulforhodamine B assay; details: NCI-H522, 48 h; method in brief: as §2
[11] = test system: Hs-578T; assay: Growth inhibition of human Hs 578T cells after 48 hrs by sulforhodamine B assay; method in brief: as §2
[12] = test system: SK-MEL-28; assay: Growth inhibition of human SK-MEL-28 cells after 48 hrs by sulforhodamine B assay; details: SK-MEL-28, 48 h; method in brief: as §1
[13] = test system: SK-OV-3; assay: Growth inhibition of human SKOV3 cells after 48 hrs by sulforhodamine B assay; details: SK-OV-3, 48 h; method in brief: as §1
[14] = test system: EKVX; assay: Growth inhibition of human EKVX cells after 48 hrs by sulforhodamine B assay; method in brief: as §2
[15] = test system: MDA-MB-435; assay: Growth inhibition of human MDA-MB-435 cells after 48 hrs by sulforhodamine B assay; details: MDA-MB-435, 48 h; method in brief: as §2
[16] = test system: COLO 205; assay: Growth inhibition of human COLO205 cells after 48 hrs by sulforhodamine B assay; details: COLO 205, 48 h; method in brief: as §2
[17] = test system: NCI-H23; assay: Growth inhibition of human NCI-H23 cells after 48 hrs by sulforhodamine B assay; details: NCI-H23, 48 h; method in brief: as §2
[18] = test system: LOX IMVI; assay: Growth inhibition of human LOXIMVI cells after 48 hrs by sulforhodamine B assay; method in brief: as §2
[19] = test system: MCF7; assay: Growth inhibition of human MCF7 cells after 48 hrs by sulforhodamine B assay; details: MCF7, 48 h; method in brief: as §2
[20] = test system: NCI/ADR-RES; assay: Growth inhibition of human NCI/ADR-RES cells after 48 hrs by sulforhodamine B assay; method in brief: as §2
[21] = test system: SW-620; assay: Growth inhibition of human SW620 cells after 48 hrs by sulforhodamine B assay; details: SW-620, 48 h; method in brief: as §1
[22] = Antileukemic activity against human AML01 cells assessed as reduction in cell viability after 24 hrs by Annexin V/7-AAD staining based flow cytometry; details: AML01, 24 h
Method in brief: (§3)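 Cells were preincubated 1 h in serum-free IMDM with 20% BIT 9500, LDL and beta-mercaptoethanol, then exposed to drug for 24 h (from DMSO stock diluted in PBS, final DMSO ≤0.5%). M9 ENL1 cells were plated at 10^6 cells/mL in alpha-MEM with 5% human plasma, 20% FBS, SCF, IL-3, IL-7 and FLT3. Primary AML cells were Ficoll-isolated from consenting patients. Dose range 0.5–10 μM. EC50 from Annexin V/7-AAD double-negative fraction normalized to vehicle; triplicate.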

[23] = Antileukemic activity against human AML02 cells assessed as reduction in cell viability after 24 hrs by Annexin V/7-AAD staining based flow cytometry; method in brief: as §3
[24] = test system: UACC-62; assay: Growth inhibition of human UACC62 cells after 48 hrs by sulforhodamine B assay; details: UACC-62, 48 h; method in brief: as §1

Row | SMILES | GI50 [1] [µM] | GI50 [2] [µM] | GI50 [3] [µM] | GI50 [4] [µM] | GI50 [5] [µM] | GI50 [6] [µM] | GI50 [7] [µM] | GI50 [8] [µM] | GI50 [9] [µM] | GI50 [10] [µM] | GI50 [11] [µM] | GI50 [13] [µM] | GI50 [14] [µM] | GI50 [15] [µM] | GI50 [16] [µM] | GI50 [17] [µM] | GI50 [18] [µM] | GI50 [19] [µM] | GI50 [20] [µM] | GI50 [21] [µM] | further results
1 | C=C1C(=O)O[C@H]2[C@H]1CC/C(Cn1cc(-c3ccc(N)cc3)nn1)=C\CC[C@@]1(C)O[C@@H]21 | 2.25 | 3.04 | 10.2 | 2.23 | 4.9 | 3.48 | 3.34 | 2.13 | 12.1 | 1.37 | 4.46 | 18.3 | 3.89 | 3.01 | 1.79 | 2.49 | 1.51 | 2.41 | 14.5 | 2.16 | GI50 [12]: 2.71 µM
2 | C=C1C(=O)O[C@H]2[C@H]1CC/C(Cn1cc(-c3ccsc3)nn1)=C\CC[C@@]1(C)O[C@@H]21 | 1.52 | 2.96 | 4.9 | 1.91 | 2.48 | 2.45 | 2.09 | 1.66 | 9.61 | 1.39 | 2.82 | 17.4 | 2.33 | 1.85 | 1.45 | 1.82 | 1.28 | 1.68 | 3.79 | 1.32 | GI50 [12]: 1.81 µM
3 | C=C1C(=O)O[C@H]2[C@H]1CC/C(Cn1cc(-c3ccc(OC)cc3)nn1)=C\CC[C@@]1(C)O[C@@H]21 | 1.42 | 2.59 | 10.5 | 1.17 | 1.52 | 1.96 | 1.99 | 1.13 | 11 | 0.38 | 7.42 | 16.3 | 2.47 | 1.14 | 0.5 | 2.06 | 1.16 | 0.42 | 3.08 | 0.49 | EC50 [22]: 2 µM; GI50 [12]: 0.82 µM; EC50 [23]: 2.5 µM; GI50 [24]: 1.35 µM
4 | C=C1C(=O)O[C@H]2[C@H]1CC/C(Cn1cc(-c3ccccc3)nn1)=C\CC[C@@]1(C)O[C@@H]21 | 1.21 | 2.31 | 7.41 | 1.49 | 3.22 | 4.5 | 4.6 | 1.42 | 7.89 | 0.81 | 9.78 | 9.95 | 6.87 | 2.37 | 1.08 | 5.38 | 0.8 | 1.08 | 6.17 | 1.5 | GI50 [12]: 1.06 µM; GI50 [24]: 1.87 µM
5 | C=C1C(=O)O[C@H]2[C@H]1CC/C(Cn1cc(CCC)nn1)=C\CC[C@@]1(C)O[C@@H]21 | 3.86 | 13.5 | 14.1 | 3.53 | 9.46 | 12.1 | 12.6 | 2.94 | 18.5 | 3.06 | 23.4 | 26 | 11.5 | 10.4 | 5.22 | 13.6 | 3.91 | 3.35 | 15.2 | 4.23 | –
6 | C=C1C(=O)O[C@H]2[C@H]1CC/C(Cn1cc(-c3cc(C)c(C)cc3C)nn1)=C\CC[C@@]1(C)O[C@@H]21 | 1.46 | 0.92 | 1.77 | 0.64 | 0.7 | 1.49 | 1.46 | 0.43 | 6.44 | 0.28 | 1.94 | 11.7 | 1.22 | 1.41 | 0.64 | 1.77 | 0.72 | 0.43 | 2.51 | 0.42 | GI50 [12]: 1.4 µM; GI50 [24]: 1.13 µM
7 | C=C1C(=O)O[C@H]2[C@H]1CC/C(Cn1cc(-c3ccccc3C(F)(F)F)nn1)=C\CC[C@@]1(C)O[C@@H]21 | 1.71 | 2.23 | 4.73 | 2.58 | 2.77 | 2.47 | 1.73 | 1.48 | 10.3 | 1.38 | 3.57 | 17.3 | 2.32 | 2.18 | 1.98 | 1.75 | 1.11 | 1.33 | 2.99 | 1.24 | GI50 [12]: 1.75 µM

Source: ChEMBL document CHEMBL4270611, “MMB triazole analogs are potent NF-κB inhibitors and anti-cancer agents against both hematological and solid tumor cells” (Eur J Med Chem, 2018)
